Holding throughout (format): functional
The subject of assay [1] is Escherichia coli. The experiment in a line: Antimicrobial activity against Escherichia coli isolate 1679 expressing beta-lactamase KPC2, SHV-12, TEM and PFGE cluster 6 isolated from peritoneal fluid of patient by agar dilution method. The essentials:
(§1)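 Clinical carbapenem-resistant E. coli isolates from the hospital, February 2005 to October 2008. Carbapenem MICs were determined by agar dilution following CLSI protocols.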
(In agar dilution the substance is mixed into plates at graded concentrations.)

The test system of assay [2] is Escherichia coli. Nature of the assay: Antimicrobial activity against Escherichia coli isolate 1679T expressing beta-lactamase KPC2, TEM and PFGE cluster 6 isolated from peritoneal fluid of patient by agar dilution method. The essentials: (§2)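 Transformant strains. Plasmids purified from the clinical isolates were electroporated into E. coli DH10B. Transformants were selected on LB agar with 100 μg/ml ampicillin, and colonies were PCR-screened for blaKPC before susceptibility testing.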

The subject of assay [3] is Escherichia coli. The experiment in a line: Antimicrobial activity against Escherichia coli isolate 339 expressing beta-lactamase KPC2, TEM and PFGE cluster 5 isolated from peritoneal fluid of patient by agar dilution method. The essentials: as §1
For assay [4], the system named is Escherichia coli. The experiment in a line: Antimicrobial activity against Escherichia coli isolate 157T expressing beta-lactamase KPC2 and PFGE cluster 3 isolated from urine of patient by agar dilution method. The essentials:
as §2

Assay [5] has as its system Escherichia coli. The experiment in a line: Antimicrobial activity against Escherichia coli isolate 543T expressing beta-lactamase KPC2 and PFGE cluster 4 isolated from synovial fluid of patient by agar dilution method. The procedure, abridged: as §2
The test system of assay [6] is Escherichia coli. The experiment in a line: Antimicrobial activity against Escherichia coli isolate 157 expressing beta-lactamase KPC2, CTX-M-15, TEM and PFGE cluster 3 isolated from urine of patient by agar dilution method. The following applies: isolate 157, Urine. The procedure, abridged: (§3)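 Clinical carbapenem-resistant E. coli isolates collected Feb 2005–Oct 2008. Carbapenem MICs determined by agar dilution following CLSI protocols.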

Assay [7] relates to Escherichia coli. Nature of the assay: Antimicrobial activity against Escherichia coli isolate 547 expressing beta-lactamase KPC2, TEM and PFGE cluster 4 isolated from blood of patient by agar dilution method. The procedure, abridged: as §3
For assay [8], the system named is Escherichia coli. Nature of the assay: Antimicrobial activity against Escherichia coli isolate 386 expressing beta-lactamase KPC2, CTX-M-15, OXA-9, TEM and PFGE cluster 1 isolated from wound of patient by agar dilution method. The essentials:
as §3

Assay [9] deals with Escherichia coli. Nature of the assay: Antimicrobial activity against Escherichia coli isolate 329T expressing beta-lactamase KPC2 and PFGE cluster 2 isolated from blood of patient by agar dilution method. The essentials:
as §2

Assay [10] deals with Escherichia coli. The experiment in a line: Antimicrobial activity against Escherichia coli isolate 329 expressing beta-lactamase KPC2, CTX-M-2, TEM and PFGE cluster 2 isolated from blood of patient by agar dilution method. The procedure, abridged:
as §1

The test system of assay [11] is Escherichia coli. The experiment in a line: Antimicrobial activity against Escherichia coli isolate 360T expressing beta-lactamase KPC2, OXA-9 and PFGE cluster 1 isolated from urine of patient by agar dilution method. The procedure, abridged:
as §2

Assay [12] relates to Escherichia coli. Nature of the assay: Antimicrobial activity against Escherichia coli isolate 360 expressing beta-lactamase KPC2, CTX-M-15, OXA-9, TEM and PFGE cluster 1 isolated from urine of patient by agar dilution method. The following applies: isolate 360, Urine. The procedure, abridged: as §3
Assay [13] deals with Escherichia coli. Nature of the assay: Antimicrobial activity against Escherichia coli isolate 547T expressing beta-lactamase KPC2 and PFGE cluster 4 isolated from blood of patient by agar dilution method. The essentials:
as §2

The subject of assay [14] is Escherichia coli. The experiment in a line: Antimicrobial activity against Escherichia coli isolate 339T expressing beta-lactamase KPC2 and PFGE cluster 5 isolated from peritoneal fluid of patient by agar dilution method. The procedure, abridged:
as §2

Assay [15] deals with Escherichia coli. Nature of the assay: Antimicrobial activity against Escherichia coli isolate 544 expressing beta-lactamase KPC2, TEM and PFGE cluster 4 isolated from abscess of patient by agar dilution method. The essentials: as §1
In assay [16] the test system is Escherichia coli. Nature of the assay: Antimicrobial activity against Escherichia coli DH10B by Etest. The following applies: K-12 DH10B.
The test system of assay [17] is Escherichia coli. The experiment in a line: Antimicrobial activity against Escherichia coli isolate 386T expressing beta-lactamase KPC2, OXA-9 and PFGE cluster 1 isolated from wound of patient by agar dilution method. The procedure, abridged: as §2
Assay [18] deals with Escherichia coli. Nature of the assay: Antimicrobial activity against Escherichia coli isolate 540 expressing beta-lactamase KPC2, TEM and PFGE cluster 4 isolated from synovial fluid of patient by agar dilution method. The essentials: as §1

Structures are written as SMILES. In brackets after ≈: the same amount, converted by molar mass.

A word on the MIC: it is the lowest concentration that inhibits growth of the organism. Lower therefore signals inhibition by little substance. For `C[C@@H](O)[C@H]1C(=O)N2C(C(=O)O)=C(SCCNC=N)C[C@H]12` [IMIPENEM ANHYDROUS], the MIC with Escherichia coli [1] was determined as 8 µg/mL (≈ 26.7 µM); in the assay with Escherichia coli [2], 1 µg/mL (≈ 3.34 µM); with Escherichia coli [3], 2 µg/mL (≈ 6.68 µM); in the assay on Escherichia coli [4] it was 2 µg/mL (≈ 6.68 µM); against Escherichia coli [5], 2 µg/mL (≈ 6.68 µM); with Escherichia coli [6], 8 µg/mL (≈ 26.7 µM). Also, the MIC with Escherichia coli [7] was 4 µg/mL (≈ 13.4 µM); with Escherichia coli [8] it was 1 µg/mL (≈ 3.34 µM); with Escherichia coli [9], 2 µg/mL (≈ 6.68 µM); against Escherichia coli [10], 8 µg/mL (≈ 26.7 µM); with Escherichia coli [11], 1 µg/mL (≈ 3.34 µM); in the assay on Escherichia coli [12], 4 µg/mL (≈ 13.4 µM). Moreover, the MIC stood at 1 µg/mL (≈ 3.34 µM) in the assay on Escherichia coli [13]; 2 µg/mL (≈ 6.68 µM) against Escherichia coli [14]; 4 µg/mL (≈ 13.4 µM) against Escherichia coli [15]; 0.25 µg/mL (≈ 0.835 µM) in the assay with Escherichia coli [16]; 1 µg/mL (≈ 3.34 µM) against Escherichia coli [17]; 4 µg/mL (≈ 13.4 µM) in the assay on Escherichia coli [18].
With `C[C@@H](O)[C@H]1C(=O)N2C(C(=O)O)=C(S[C@@H]3CN[C@H](C(=O)N(C)C)C3)[C@H](C)[C@H]12` [MEROPENEM], the MIC amounted to 16 µg/mL (≈ 41.7 µM) against Escherichia coli [1]; 0.5 µg/mL (≈ 1.3 µM) in the assay on Escherichia coli [2]; 2 µg/mL (≈ 5.22 µM) in the assay on Escherichia coli [3]; 1 µg/mL (≈ 2.61 µM) in the assay with Escherichia coli [4]; 0.5 µg/mL (≈ 1.3 µM) against Escherichia coli [5]; 4 µg/mL (≈ 10.4 µM) in the assay with Escherichia coli [6]. In addition, the MIC came out at 4 µg/mL (≈ 10.4 µM) against Escherichia coli [7]; 1 µg/mL (≈ 2.61 µM) in the assay with Escherichia coli [8]; 1 µg/mL (≈ 2.61 µM) in the assay with Escherichia coli [9]; 8 µg/mL (≈ 20.9 µM) against Escherichia coli [10]; 1 µg/mL (≈ 2.61 µM) against Escherichia coli [11]; 4 µg/mL (≈ 10.4 µM) with Escherichia coli [12]. In addition, the MIC came to 0.5 µg/mL (≈ 1.3 µM) with Escherichia coli [13]; 1 µg/mL (≈ 2.61 µM) against Escherichia coli [14]; 4 µg/mL (≈ 10.4 µM) in the assay with Escherichia coli [15]; 0.25 µg/mL (≈ 0.652 µM) against Escherichia coli [16]; 0.25 µg/mL (≈ 0.652 µM) against Escherichia coli [17]; 4 µg/mL (≈ 10.4 µM) in the assay with Escherichia coli [18].

The values above are taken from ChEMBL document CHEMBL1671686, “Carbapenem-resistant KPC-2-producing Escherichia coli in a Tel Aviv Medical Center, 2005 to 2008” (2010).
